From ChEMBL document CHEMBL1147157, “Virtual screening for novel openers of pancreatic K(ATP) channels” (J Med Chem, 2007)

What was measured:
[1] = target: Sulfonylurea receptor 1, Kir6.2 (Homo sapiens, UniProt Q09428+Q14654); test: Activity at Kir6.2/SUR1 KATP channels expressed in HEK293 cells assessed as repolarization of tolbutamide-induced membrane depolarization; assay type: cell-based
[2] = target: Sulfonylurea receptor 1, Kir6.2 (Homo sapiens) (UniProt Q14654+Q09428); test: Activity at Kir6.2/SUR1 KATP channels expressed in HEK293 cells assessed as repolarization of tolbutamide-induced membrane depolarization relative to BPDZ73; assay type: cell-based
In short: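 HEK 293 cells stably expressing human Kir6.2/SUR1, seeded on poly(lysine)-coated plates, cultured 2 days. Membrane-potential fluorescent dye (ex 490/em 550 nm) in loading buffer/HBSS with 10 µM tolbutamide, 34 °C; fluorescence read before and 5-10 min after compound.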

[3] = Inhibition of insulin release from rat INS-1E cells

Sulfonylurea receptor 1, Kir6.2, sequence (Q14654 whole entry): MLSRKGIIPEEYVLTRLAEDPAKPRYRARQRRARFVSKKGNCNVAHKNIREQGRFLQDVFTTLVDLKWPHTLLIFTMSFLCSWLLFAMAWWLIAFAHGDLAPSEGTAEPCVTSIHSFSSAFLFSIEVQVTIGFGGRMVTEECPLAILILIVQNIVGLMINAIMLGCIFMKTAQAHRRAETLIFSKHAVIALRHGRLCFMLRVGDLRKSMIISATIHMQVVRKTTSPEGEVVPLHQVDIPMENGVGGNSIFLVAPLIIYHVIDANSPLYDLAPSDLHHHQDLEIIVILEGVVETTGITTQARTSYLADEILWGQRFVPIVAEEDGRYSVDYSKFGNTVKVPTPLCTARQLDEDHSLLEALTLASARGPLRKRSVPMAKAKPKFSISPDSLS
Sulfonylurea receptor 1, Kir6.2, sequence (Q09428 whole entry): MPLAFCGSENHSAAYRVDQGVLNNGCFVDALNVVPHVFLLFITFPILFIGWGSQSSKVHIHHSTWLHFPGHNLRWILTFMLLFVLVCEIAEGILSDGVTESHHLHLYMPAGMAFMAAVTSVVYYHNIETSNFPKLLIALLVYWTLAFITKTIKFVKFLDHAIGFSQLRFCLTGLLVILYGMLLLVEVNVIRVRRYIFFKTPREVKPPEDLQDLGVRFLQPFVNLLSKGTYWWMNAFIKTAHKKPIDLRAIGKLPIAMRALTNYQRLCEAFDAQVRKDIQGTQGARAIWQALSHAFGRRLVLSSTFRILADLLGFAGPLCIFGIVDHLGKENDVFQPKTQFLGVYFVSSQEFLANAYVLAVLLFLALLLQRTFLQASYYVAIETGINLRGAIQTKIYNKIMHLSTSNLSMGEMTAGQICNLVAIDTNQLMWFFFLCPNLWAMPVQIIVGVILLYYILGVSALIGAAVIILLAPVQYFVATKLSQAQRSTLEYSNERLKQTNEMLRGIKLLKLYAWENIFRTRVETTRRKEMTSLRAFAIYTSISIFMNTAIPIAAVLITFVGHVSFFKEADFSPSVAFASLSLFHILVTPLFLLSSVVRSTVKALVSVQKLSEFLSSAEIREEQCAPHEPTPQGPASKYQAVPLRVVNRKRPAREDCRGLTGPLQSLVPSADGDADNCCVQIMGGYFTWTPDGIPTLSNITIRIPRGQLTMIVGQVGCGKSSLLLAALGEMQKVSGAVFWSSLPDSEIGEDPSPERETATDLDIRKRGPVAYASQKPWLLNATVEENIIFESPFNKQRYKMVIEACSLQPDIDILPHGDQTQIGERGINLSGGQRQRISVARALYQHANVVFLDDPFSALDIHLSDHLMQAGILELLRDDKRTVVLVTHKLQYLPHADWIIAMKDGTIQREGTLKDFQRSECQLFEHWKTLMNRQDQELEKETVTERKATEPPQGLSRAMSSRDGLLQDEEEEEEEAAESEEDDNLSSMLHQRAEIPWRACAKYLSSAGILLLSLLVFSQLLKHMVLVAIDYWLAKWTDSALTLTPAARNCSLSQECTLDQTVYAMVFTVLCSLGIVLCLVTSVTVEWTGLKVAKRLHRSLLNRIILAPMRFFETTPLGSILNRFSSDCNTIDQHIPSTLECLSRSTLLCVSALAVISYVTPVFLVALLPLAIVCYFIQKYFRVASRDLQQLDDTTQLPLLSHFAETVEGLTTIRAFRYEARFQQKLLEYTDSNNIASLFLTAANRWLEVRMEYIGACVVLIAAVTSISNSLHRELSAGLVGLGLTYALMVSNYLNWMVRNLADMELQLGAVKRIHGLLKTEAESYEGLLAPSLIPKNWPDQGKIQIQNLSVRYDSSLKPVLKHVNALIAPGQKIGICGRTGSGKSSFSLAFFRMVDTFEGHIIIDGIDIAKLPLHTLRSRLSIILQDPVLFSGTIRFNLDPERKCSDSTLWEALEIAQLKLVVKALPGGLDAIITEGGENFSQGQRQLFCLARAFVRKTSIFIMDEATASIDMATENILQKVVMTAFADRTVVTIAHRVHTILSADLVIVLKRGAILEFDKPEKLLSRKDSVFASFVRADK

Structure (SMILES) | EC50 [1] [µM] | Emax [2] [%] | IC50 [3] [µM] | EC50 [3] [µM]
CC(C)NC1=NS(=O)(=O)c2cc(Cl)ccc2N1 | 0.25 | 100 | 0.94 | –
NC(=O)c1ccccc1NS(=O)(=O)c1ccc(Cl)cc1 | > 30 | 47 | – | –
N#Cc1c(-c2ccccc2)c(-c2ccccc2)n[nH]c1=O | > 30 | 55 | – | –
CC1=Nc2ccc(Cl)cc2S(=O)(=O)N1 [DIAZOXIDE] | – | – | – | 20.3
COc1ccc2nc(C(F)(F)F)c(C#N)c(N)c2c1 | 15 | 160 | 25 | –
COc1ccc2[nH]c(N3CCCCC3)nc2c1 | > 30 | 52 | – | –
O=c1[nH]cnc2ncc(-c3ccccc3)nc12 | > 30 | 84 | – | –
OCCn1c(-c2ccc(F)cc2)cs/c1=N\c1ccc(F)cc1 | 21 | 105 | 18 | –
CC(=O)Nc1nc2ccccc2n1CCN1CCCC1 | > 30 | 55 | – | –
O=C(Nc1nccs1)c1c(O)c2cc(Cl)ccc2oc1=O | > 30 | 171 | 56 | –
